Screening data (PubChem BioAssay)
RGS4 block: inhibitors of human RGS4; actives 0.45% (n = 310,000); P49798; B-score at 10 µM; HEK293 M3R/RGS4 inducible, Fluo-4 calcium flux; active compounds read high; triggered by carbachol at its EC20;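 active = B-score, a plate-corrected calcium signal, over three deviations above library mean, with baseline fluorescence within five deviations of library mean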;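 also: RGS4 expression induced by doxycycline in cells with stable M3 receptor; B-score is computed from the integrated fluorescence ratio over baseline after carbachol; higher B-score means a larger calcium signal and so more RGS4 inhibition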
Target sequence (P49798 whole entry, looked up): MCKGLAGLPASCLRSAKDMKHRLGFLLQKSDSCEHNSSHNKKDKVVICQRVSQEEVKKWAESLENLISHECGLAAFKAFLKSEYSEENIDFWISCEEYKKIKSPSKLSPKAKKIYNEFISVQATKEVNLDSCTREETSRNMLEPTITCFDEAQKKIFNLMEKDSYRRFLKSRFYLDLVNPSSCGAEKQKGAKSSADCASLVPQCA
MrgX1 antag: blocks BAM8-22 activation of human MrgX1 receptor; B-score at 10 µM; MRGX1-HEK293 calcium flux, Fluo-4, BAM8-22 antagonism; active compounds read low; AID 588676; actives 1.3% (n = 310,000); Q96LB2;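 active = calcium-response B-score plate-corrected more than 3 library SD below zero, starting fluorescence within 5 deviations, no agonist response on first addition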;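 also: peak minus trough fluorescence over baseline after final BAM8-22 challenge near maximal dose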
Target sequence (Q96LB2 whole entry, looked up): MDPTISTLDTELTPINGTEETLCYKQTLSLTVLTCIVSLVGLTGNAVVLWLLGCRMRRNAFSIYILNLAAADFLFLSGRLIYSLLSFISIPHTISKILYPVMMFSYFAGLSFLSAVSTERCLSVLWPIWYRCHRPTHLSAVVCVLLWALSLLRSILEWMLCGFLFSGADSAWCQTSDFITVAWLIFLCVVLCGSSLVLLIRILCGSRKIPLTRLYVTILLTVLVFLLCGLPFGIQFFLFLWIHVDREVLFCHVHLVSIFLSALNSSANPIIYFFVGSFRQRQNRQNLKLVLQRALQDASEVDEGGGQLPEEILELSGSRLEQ
MrgX1 agonist: activates human MrgX1 receptor signaling; Q96LB2; MrgX1-HEK293 cells, Fluo-4 calcium fluorescence, agonist mode; active compounds read high; B-score at 10 µM; actives 0.44% (n = 310,000);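 active = calcium response B-score plate-corrected fluorescence ratio at least 3 library SD, with starting fluorescence B-score inside 5 SD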
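System – MrgX1-expressing HEK293 cells · Incubation – cells plated overnight, dye loaded 0.5 h 37 °C, 0.5 h room temperature · Technique – kinetic Fluo-4 NW fluorescence of intracellular calcium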
MrgX1 allo act: allosterically activates human MrgX1 receptor signaling. Q96LB2. MrgX1-HEK293, Fluo-4 calcium flux, FDSS; active compounds read high. B-score at 10 µM. actives 0.63% (n = 310,000);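 active = plate-corrected calcium response at least 3 library SD above typical, normal starting fluorescence, not activating the receptor alone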;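 also: compound read alongside a low EC10 to EC30 dose of BAM8-22 agonist; peak minus trough fluorescence over baseline measured at the second addition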
RGS4 act: potentiators or activators of RGS4. B-score at 10 µM. AID 463111. HEK293 M3R/inducible RGS4, carbachol calcium flux Fluo4; active compounds read low. actives 0.92% (n = 310,000);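 active = B-score of the integrated calcium signal more than 4 SD below the library mean, with starting fluorescence not abnormally high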;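 also: negative B-score means reduced calcium response which marks RGS4 activation or potentiation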
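System – HEK293 FlpIn-TREx cells, stable M3R, doxycycline-inducible RGS4 · Reagent – ECmax carbachol challenge · Times – compound preincubation 20 min at room temperature before agonist · Technique – Fluo4 fluorescence kinetic imaging of calcium · Measure – B score of integrated Fluo4 ratio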
Of the large screens only hits and unclear results are named; the others gave an inactive call. Hits are enriched below; roughly 3.5% of the tested compounds scored in any of these assays.

Cc1ccsc1C=C1C(=O)c2ccccc2C1=O	none
CCn1c2ccc(C)cc2c2nnc(NN)nc21	MrgX1 agonist 29
COC(=O)Nc1c(-c2ccccc2)nc2ccc(C)cn12	none
O=C(/C=C/Nc1ccc(F)cc1)c1cccs1	MrgX1 antag -5.04
Cc1ccc2[nH]c(=O)c(C(c3nnnn3Cc3ccccc3)N3CCc4ccccc43)cc2c1 (stereo not given)	none
O=C(O)COc1ccc(/C=C/c2nc3ccc([N+](=O)[O-])cc3s2)cc1	MrgX1 antag -4.8
Clc1ccc2c(c1)C(N1CCNCC1)Cc1ccccc1S2 (stereo not given)	RGS4 act -7.8
CCCn1c(/N=C/c2ccccc2O)nc2ccccc21	none
COc1cccc(C(=O)Oc2ccc3ccc(=O)oc3c2)c1	none
COC(=O)C1=C(C)NC(C)=C(C(=O)OC)C1c1cn(-c2ccccc2)nc1-c1ccco1	none
O=S(=O)(Nc1c(S(=O)(=O)c2ccccc2)c2nc3ccccc3nc2n1C1CCCCC1)c1ccccc1	RGS4 act -10.2
Cc1ccc(C(=O)COC(=O)CCC(=O)Nc2ccccc2Cl)cc1[N+](=O)[O-]	none
COc1cc(C(=O)N/N=C/c2ccc3c(c2)c2ccccc2n3C)ccc1O	none
O=C1NC(=S)S/C1=C\c1coc2ccccc2c1=O	MrgX1 allo act 7.6
O=[N+]([O-])c1ccc(N/N=C\c2cccn2-c2ccccc2)nc1	MrgX1 allo act 8
COc1ccc2cc(-c3[nH]ncc3CN3CCCCO3)ccc2c1	MrgX1 agonist 35
Cn1cccc1/C=C(/C#N)C(N)=S	none
CCCCCCCCSc1nnc(CSc2nc3nc(C)cc(C)n3n2)o1	RGS4 act -8.3
Fc1cccc(F)c1-n1c(CN2CCCC2)csc1=S	MrgX1 antag -5.1
COc1cc(C(=O)NNC(=O)C2CC2)cc(OC)c1OC	none
CC(=O)OCC1O[C@@H](O[C@@H]2C[C@H]3C(C)(C)[C@H](OC(C)=O)CC[C@]3(C)[C@H]3CC[C@]45C[C@]4(CC[C@H]5[C@@H](C)C[C@@H](O)[C@H](O)C(C)(C)O)[C@@]32C)[C@H](O)[C@@H](O)[C@@H]1O (stereo not given in full)	MrgX1 agonist 42
CCCOc1ccc(C(=O)NNC(=S)NC(=O)CC)cc1	MrgX1 agonist 51
CC(C)C[C@@H](CSc1ccccc1)N1CCN(CC(C)C)CCC1=O	none
COc1ccc(C)cc1S(=O)(=O)N(CC(=O)N1CCCC1)c1ccc(C)cc1	none
CCCCNC(=S)Nc1ccc([N+](=O)[O-])cc1	MrgX1 antag -5.6
COc1ccc2oc(C(=O)N3CCN(S(=O)(=O)c4cccc([N+](=O)[O-])c4)CC3)c(C)c2c1	MrgX1 allo act 16
CCn1c(C)nc2cc(C(=O)NNC(=O)Nc3ccc(Cl)cc3)ccc21	none
COc1ccc(-c2[nH]ncc2CN2CCCO2)cc1F	none
c1ccc(OCCOCCN2CCN(C(c3ccccc3)c3ccccc3)CC2)cc1	none
O=C1CCc2cc(S(=O)(=O)NCCC(=O)NC3CCCCC3)ccc2N1	none
CC[C@@H](C)[C@H](CNC)NC[C@@H](Cc1cccc2ccccc12)NCCc1cccc(C(F)(F)F)c1	RGS4 act -9.3
COc1ccc(-c2nnc(-c3cc4c(ccc5ccccc54)oc3=O)o2)cc1	RGS4 act -9
CCC1=NN2C(=N)/C(=C/c3cc(C)n(Cc4ccccc4)c3C)C(=O)N=C2S1	none
CCCCC1=CC2=C(c3ccco3)C(=O)C(C)(OC(=O)c3ccc(OC)cc3)C(=O)C2=CN1C(CO)CO (stereo not given)	none
C=CCN=C1S/C(=C/c2cccc([N+](=O)[O-])c2)C(=O)N1CC=C	none
CCS(=O)(=O)N1N=C(c2cccc(NS(C)(=O)=O)c2)CC1c1ccccc1 (stereo not given)	MrgX1 antag -5.5
O=C(Cc1cccs1)NCCS(=O)(=O)N1CCN(c2ccccc2F)CC1	none
Cc1ccc(-c2csc(N/N=C/C=C/c3ccccc3)n2)cc1	MrgX1 antag -5.4
O=C1OCC2=C1C(c1ccc(F)cc1)CC(=O)N2c1ccccc1 (stereo not given)	RGS4 act -7.7
Cc1ccn2c(=O)nc(SCC(=O)Nc3cc(C)on3)nc2c1	none
CCOc1ccc(/C(C)=N/NC(=O)c2nnn(-c3nonc3N)c2-c2cccs2)cc1	none
COc1ccc(C(=O)C2CCCN(S(=O)(=O)N(C)C)C2)c(C)c1 (stereo not given)	none
O=C(O)c1cccc(Nc2nc(-c3cc4ccccc4oc3=O)cs2)c1	none
CC(C)NC(=S)N1CCN(Cc2ccc3c(c2)OCO3)CC1	none
N/C(=N\OC(=O)c1ccc(Cl)cc1)c1[nH]ncc1Br	none
CCCCOc1ccc(CSC2=NCCN2)cc1[N+](=O)[O-]	MrgX1 agonist 28
CCOc1cc(/C=N/NC(=O)C(O)(c2ccccc2)c2ccccc2)ccc1OC(=O)c1ccco1	RGS4 act -10
CCOC(=O)c1cc2c(=O)n3cccc(C)c3nc2n(Cc2ccco2)c1=NC(=O)c1ccccc1	RGS4 act -7.2
Cc1ccc(S(=O)(=O)CC#CCOC(=O)c2ccc([N+](=O)[O-])cc2)cc1	MrgX1 agonist 43
O=C(/C=C/c1cccc([N+](=O)[O-])c1)Nc1ccc(NC(=O)c2cccs2)cc1	none
Cc1ccc2nc(Cl)c3nnnn3c2c1	MrgX1 allo act 8.7
COc1cccc(/C=N/NC(=O)CN2CC(c3ccccc3)CC2=O)c1OC (stereo not given)	none
COCCCNCCOc1ccc(C)cc1[N+](=O)[O-]	MrgX1 antag -4.9
COc1cc(/C=C2/C(=O)NN(c3cccc(C)c3)C2=O)cc([N+](=O)[O-])c1O	MrgX1 antag -9.6
CCOC(=O)C1=C(CSc2nc(-c3ccccc3)ccc2C#N)OC(N)=C(C#N)C1c1cccnc1 (stereo not given)	MrgX1 antag -6.1
CCC(C)(C)n1nnnc1CN1CCN(C(c2ccccc2)c2ccccc2)CC1	RGS4 act -7.5
CC12CCC(=O)N1C(C(=O)OCC(=O)Nc1cc(S(=O)(=O)N3CCCCC3)ccc1Cl)CS2 (stereo not given)	none
COc1ccc(/C=C/C(=O)Nc2ccc(OC)cc2[N+](=O)[O-])cc1	none
CSc1c(C#N)c(N)nc2sc(C(=O)c3ccc(Cl)c(Cl)c3)c(N)c12	MrgX1 antag -5.2
COCCNC(=O)C(c1ccco1)N(C(=O)Cn1nnc2ccccc21)c1ccc(C)cc1C (stereo not given)	MrgX1 allo act 7.9
Cn1cnc2c(NCc3ccco3)ncnc21	none
Cc1ccc(C(=O)Nc2nnc(S(=O)(=O)N3CCCCCC3)s2)cc1	none
COc1ccc(/C=N/Nc2nc(C)cc(-c3ccccc3)n2)cc1OC	RGS4 act -7.3
Cc1cc(/C=C2\C(=N)N3N=C(CC(=O)N4CCOCC4)SC3=NC2=O)c(C)n1Cc1ccccc1	none
COc1cc([N+](=O)[O-])cc(/C=N/NC(=O)Cn2nccc2C)c1O	none
COc1ccc([N+](=O)[O-])cc1NC(=O)c1ccccc1N(C)S(C)(=O)=O	MrgX1 allo act 7
